Source: ChEMBL document CHEMBL3621107, “Ring fusion strategy for synthesis and lead optimization of sulfur-substituted anthra[1,2-c][1,2,5]thiadiazole-6,11-dione derivatives as promising scaffold of antitumor agents” (Eur J Med Chem, 2015)

What was measured:
Format in all cases: functional
HL-60(TB) = test: Cytotoxicity against human HL-60(TB) cells after 48 hrs by SRB assay; details: HL-60, 48 h
Outline: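 NCI Developmental Therapeutics Program 60-cell-line screen, second stage: cells exposed to five concentrations (0.01, 0.1, 1, 10 and 100 μM). Growth is plotted against log10 concentration for each line, and GI50, TGI and LC50 are read from the dose-response curves.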

K562 = test: Cytotoxicity against human K562 cells after 48 hrs by SRB assay; details: K562, 48 h
Outline: (§1)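 NCI-60 human tumour cell panel screen, second stage, run by the NCI Developmental Therapeutics Program. Compounds were tested at five concentrations (0.01, 0.1, 1, 10 and 100 μM). Percentage growth was plotted against log10 concentration for each cell line. GI50, TGI and LC50 were taken from these dose-response curves.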

RPMI-8226 = test: Cytotoxicity against human RPMI8226 cells after 48 hrs by SRB assay; details: RPMI-8226, 48 h
Outline: (§2)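 Second-stage NCI-60 panel run by the NCI Developmental Therapeutics Program, covering nine tumour subpanels. Five concentrations were tested: 0.01, 0.1, 1, 10 and 100 μM. Percentage growth at each level was plotted against log10 drug concentration. GI50, TGI and LC50 were read from these dose-response curves. Subpanel MID values were divided into the full-panel MID to give selectivity ratios.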

[1] = Cytotoxicity against human EKVX cells after 48 hrs by SRB assay; outline: as §1
HOP-62 = test: Cytotoxicity against human HOP62 cells after 48 hrs by SRB assay; details: HOP-62, 48 h; outline: as §1
HOP-92 = test: Cytotoxicity against human HOP92 cells after 48 hrs by SRB assay; details: HOP-92, 48 h; outline: as §1
NCI-H322M = test: Cytotoxicity against human NCI-H322M cells after 48 hrs by SRB assay; outline: as §2
NCI-H522 = test: Cytotoxicity against human NCI-H522 cells after 48 hrs by SRB assay; details: NCI-H522, 48 h; outline: as §2
COLO 205 = test: Cytotoxicity against human COLO205 cells after 48 hrs by SRB assay; details: COLO 205, 48 h; outline: as §1
HCT-116 = test: Cytotoxicity against human HCT116 cells after 48 hrs by SRB assay; details: HCT-116, 48 h; outline: as §1
HCT-15 = test: Cytotoxicity against human HCT15 cells after 48 hrs by SRB assay; details: HCT-15, 48 h; outline: as §1
SF-295 = test: Cytotoxicity against human SF295 cells after 48 hrs by SRB assay; details: SF-295, 48 h; outline: as §2
SF-539 = test: Cytotoxicity against human SF539 cells after 48 hrs by SRB assay; details: SF-539, 48 h; outline: as §2
SNB-75 = test: Cytotoxicity against human SNB75 cells after 48 hrs by SRB assay; details: SNB-75, 48 h
Outline: (§3)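 NCI-60 five-dose study run by NCI DTP at 0.01, 0.1, 1, 10 and 100 µM. Percentage growth at each level was plotted against log10 concentration for each line, and GI50, TGI and LC50 were read from the dose-response curves.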

M14 = test: Cytotoxicity against human M14 cells after 48 hrs by SRB assay; details: M14, 48 h; outline: as §1
SK-MEL-2 = test: Cytotoxicity against human SK-MEL-2 cells after 48 hrs by SRB assay; details: SK-MEL-2, 48 h; outline: as §2
SK-MEL-28 = test: Cytotoxicity against human SK-MEL-28 cells after 48 hrs by SRB assay; details: SK-MEL-28, 48 h; outline: as §2
UACC-62 = test: Cytotoxicity against human UACC62 cells after 48 hrs by SRB assay; details: UACC-62, 48 h; outline: as §3
OVCAR-4 = test: Cytotoxicity against human OVCAR4 cells after 48 hrs by SRB assay; details: OVCAR-4, 48 h; outline: as §2
OVCAR-5 = test: Cytotoxicity against human OVCAR5 cells after 48 hrs by SRB assay; details: OVCAR-5, 48 h; outline: as §2
SK-OV-3 = test: Cytotoxicity against human SKOV3 cells after 48 hrs by SRB assay; details: SK-OV-3, 48 h; outline: as §2
A498 = test: Cytotoxicity against human A498 cells after 48 hrs by SRB assay; details: A498, 48 h; outline: as §1
MCF7 = test: Cytotoxicity against human MCF7 cells after 48 hrs by SRB assay; details: MCF7, 48 h; outline: as §1
BT-549 = test: Cytotoxicity against human BT549 cells after 48 hrs by SRB assay; details: BT-549, 48 h; outline: as §1
[2] = Cytotoxicity against human leukemia cells assessed as growth inhibition after 48 hrs by SRB assay; details: Leukemia cell
Outline: (§4)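 Values come from the NCI-60 five-dose panel (0.01–100 µM). The subpanel MID is the mean GI50 over the lines of that tumour subpanel. The selectivity ratio is the full-panel MID divided by the subpanel MID; 3–6 is rated moderate and >6 high.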

[3] = Cytotoxicity against human colon cancer cells assessed as growth inhibition after 48 hrs by SRB assay; details: Cancer cell lines; outline: as §4
[4] = Cytotoxicity against human CNS cancer cells assessed as growth inhibition after 48 hrs by SRB assay; details: Cancer cell lines
Outline: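 NCI-60 five-dose data (0.01–100 μM) were grouped by tumour subpanel. A subpanel mean (MID) of GI50 was computed for the CNS cancer lines. A selectivity ratio was obtained as full-panel MID divided by subpanel MID: 3–6 counts as moderate, >6 as high.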

[5] = read-out: LC50 (the source's name)

Structure (SMILES): O=C1c2ccccc2C(=O)c2c1cc(Sc1ccc(F)cc1F)c1nsnc21
- GI50 (HL-60(TB)): 2.68 µM
- LC50 (HL-60(TB)): > 100 µM
- TGI (HL-60(TB)): 7.7 µM
- GI50 (K562): 3.32 µM
- LC50 (K562): 68.4 µM
- TGI (K562): 11.8 µM
- GI50 (RPMI-8226): 2.2 µM
- LC50 (RPMI-8226): 63.9 µM
- TGI (RPMI-8226): 8.08 µM
- GI50 [1]: 20.8 µM
- LC50 [1]: > 100 µM
- TGI [1]: 66.5 µM
- GI50 (HOP-62): 1.82 µM
- LC50 (HOP-62): 6.01 µM
- TGI (HOP-62): 3.3 µM
- GI50 (HOP-92): 2.03 µM
- LC50 (concentration giving 50% net cell kill) (HOP-92): 16.3 µM
- TGI (HOP-92): 5.01 µM
- GI50 (NCI-H322M): 96.5 µM
- LC50 (concentration causing 50% net cell kill) (NCI-H322M): > 100 µM
- TGI (NCI-H322M): > 100 µM
- GI50 (NCI-H522): 3.76 µM
- LC50 (concentration giving 50% net cell kill) (NCI-H522): 37.1 µM
- TGI (NCI-H522): 12.4 µM
- GI50 (COLO 205): 13.7 µM
- LC50 (COLO 205): 56.2 µM
- TGI (COLO 205): 27.7 µM
- GI50 (HCT-116): 1.55 µM
- TGI (HCT-116): 3.22 µM
- CC50 (HCT-116; [5]): 6.69 µM
- GI50 (HCT-15): 2.84 µM
- LC50 (HCT-15): 50 µM
- TGI (HCT-15): 12.9 µM
- GI50 (SF-295): 9 µM
- LC50 (SF-295): > 100 µM
- TGI (SF-295): 44.2 µM
- GI50 (SF-539): 2.08 µM
- LC50 (SF-539): 8.63 µM
- TGI (SF-539): 4.24 µM
- GI50 (SNB-75): 1.57 µM
- LC50 (concentration killing 50% of cells) (SNB-75): 13.1 µM
- TGI (SNB-75): 4.22 µM
- GI50 (M14): 3.72 µM
- LC50 (M14): 43 µM
- TGI (M14): 15.8 µM
- GI50 (SK-MEL-2): 2.34 µM
- LC50 (SK-MEL-2): 9.41 µM
- TGI (SK-MEL-2): 4.69 µM
- GI50 (SK-MEL-28): 1.87 µM
- TGI (SK-MEL-28): 3.81 µM
- CC50 (SK-MEL-28; [5]): 7.75 µM
- GI50 (UACC-62): 1.73 µM
- LC50 (UACC-62): 12.9 µM
- TGI (UACC-62): 4.37 µM
- GI50 (OVCAR-4): 0.34 µM
- LC50 (OVCAR-4): 4.18 µM
- TGI (OVCAR-4): 1.38 µM
- GI50 (OVCAR-5): 8.18 µM
- LC50 (OVCAR-5): 63.3 µM
- TGI (OVCAR-5): 24 µM
- GI50 (SK-OV-3): 2.34 µM
- LC50 (SK-OV-3): 13 µM
- TGI (SK-OV-3): 5.08 µM
- GI50 (A498): 2.26 µM
- LC50 (concentration killing 50% of cells) (A498): > 100 µM
- TGI (A498): 58.5 µM
- GI50 (MCF7): 1.31 µM
- LC50 (concentration killing 50% of cells) (MCF7): 7.39 µM
- TGI (MCF7): 3.11 µM
- GI50 (BT-549): 3.99 µM
- LC50 (BT-549): 43 µM
- TGI (BT-549): 17.2 µM
- GI50 [2]: 2.16 µM
- GI50 [3]: 7.43 µM
- GI50 [4]: 5.69 µM
